Active and inactive are the calls of the source. The rule behind the calls is not given here.
Key:
MV4-11 [1] = test: Growth inhibition of human MV4-11 cells after 96 hrs by CCK8 assay; type: functional, cell-based; conditions: MV4-11, 96 h
[2] = target: T1, Protein cereblon/Bromodomain-containing protein 4/Cullin-4A (Homo sapiens) (UniProt O60885+Q96SW2+Q13619); test: Protac activity at cereblon/cullin 4A/BRD4 in human RS4:11 cells assessed as BRD4 degradation at 0.5 nM after 3 hrs in presence of lenalidomide by Western blot analysis; type: cell-based
In short: (§1)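 RS4;11 cells were pre-treated for 2 h with DMSO, lenalidomide (10 μM), MLN4924 (1 μM) or MG-132 (20 μM). The degrader was then added at 0.5 nM for 3 h. Lysates were immunoblotted for BRD2, BRD3 and BRD4, with GAPDH as loading control.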

[3] = target: T1, Protein cereblon/Bromodomain-containing protein 4/Cullin-4A (Homo sapiens); test: Protac activity at cereblon/cullin 4A/BRD4 in human RS4:11 cells assessed as BRD4 degradation at 0.5 nM after 3 hrs in presence of neddylation inhibitor MLN4924 by Western blot analysis; type: cell-based; in short: as §1
MV4-11 [4] = test: Induction of apoptosis in human MV4-11 cells after 24 to 48 hrs by Annexin V/propidium iodine-double staining-based flow cytometry; type: functional, cell-based
In short: (§2)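 Leukemia cells were treated for 24 h or 48 h at the indicated concentrations. They were then collected, washed in cold PBS and stained with Annexin V and propidium iodide. Apoptotic fraction was measured by flow cytometry.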

RS4-11 = test: Induction of apoptosis in human RS4:11 cells at 0.1 nM after 48 hrs by Annexin V/propidium iodine-double staining-based flow cytometry relative to control; type: functional; in short: as §2
MV4-11 [5] = test: Antitumor activity against human MV4-11 cells xenografted in SCID mouse assessed tumor regression at 1 mg/kg, iv administered 3 times per week for 2 weeks; type: functional, organism-based
In short: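 MV4;11 xenografts: 5×10^6 cells in 50% Matrigel injected subcutaneously on the dorsal side of SCID mice, one tumor per mouse. Mice randomized at ~100 mm3. Dosed intravenously three times a week for two weeks. Tumor volume = L × W2/2; body weight monitored.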

With `Cc1nnc2n1Cc1sc(C#Cc3cnn(CCCC#Cc4cccc5c4CN(C4CCC(=O)NC4=O)C5=O)c3)c(Cc3ccccc3)c1OC2` (stereo unspecified) the IC50 (MV4-11 [1]) was 8.3 pM, the Activity [2] was “inactive” and the Activity [3] was “inactive”. For the same molecule, the Activity (MV4-11 [4]) was “Dose-dependent effect”, the Activity (RS4-11) was greater than 40% and the Activity (MV4-11 [5]) was “Active”.

Source: ChEMBL document CHEMBL4382197, “Discovery of QCA570 as an Exceptionally Potent and Efficacious Proteolysis Targeting Chimera (PROTAC) Degrader of the Bromodomain and Extra-Terminal (BET) Proteins Capable of Inducing Complete and Durable Tumor Regression” (J Med Chem, 2018)
